One assay relates to Raji. The assay can be described thus: Cytotoxicity against human Raji cells after 72 hrs by MTT assay. Type of assay: functional, cell-based.
Settings: not given
The procedure, abridged:
(§1)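 MTT colorimetric assay with 72 h continuous exposure. IC50 was fitted per experiment by non-linear regression. Values are means with SE from at least three independent experiments, each run in triplicate.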
Background: Tetrazolium dyes change colour on reduction, which living cells bring about.
By IC50 is commonly meant the midpoint of a concentration-inhibition curve. Lower therefore signals greater potency in that assay. In turn, `O=c1c(O)c(-c2ccccc2Cl)oc2ccccc12` came in with an IC50 of more than 30 µM.

Test system in another assay: not listed separately
As to the kind of experiment: Cytotoxicity against human HL60 cells after 72 hrs by MTT assay. Format: functional, cell-based. Conditions: HL-60, 72 h. The procedure, abridged:
as §1
With `COc1ccc(-c2oc3ccccc3c(=O)c2O)c(OC)c1C`, the IC50 turned out to be 32 µM.

For the compound `COc1cc([C@@H]2c3cc4c(cc3[C@@H](O[C@@H]3O[C@@H]5CO[C@@H](C)O[C@H]5[C@H](O)[C@H]3O)[C@H]3COC(=O)[C@H]23)OCO4)cc(OC)c1O` [ETOPOSIDE], the midpoint of inhibition, the IC50, lay at 0.6 µM.

As for `COc1ccc(-c2oc3ccccc3c(=O)c2OC)cc1`, the IC50 is 39 µM.

`COc1ccc(-c2oc3cc(OC)ccc3c(=O)c2OC)cc1` gave an IC50 of 122 µM.

Compound `COc1cc(-c2oc3ccccc3c(=O)c2O)cc(OC)c1OC` came in with an IC50 of 138 µM.

`O=c1c(O)c(-c2ccc(Cl)cc2)oc2ccccc12` showed an IC50 of 102 µM.

The compound `O=c1c(O)c(-c2ccccc2Cl)oc2ccccc12` came in with an IC50 of 10.7 µM.

As for `COc1ccc(-c2oc3ccccc3c(=O)c2O)c(OC)c1`, the IC50 is 53 µM.

As for `COc1ccc2c(=O)c(O)c(-c3cc(OC)c(OC)c(OC)c3)oc2c1`, the IC50 is 34 µM.

With `COc1c(-c2ccc(Cl)cc2)oc2ccccc2c1=O`, the IC50 was 26 µM.

`COc1ccc(-c2oc3cc(OC)ccc3c(=O)c2O)cc1` returned an IC50 of 148 µM.

Compound `O=c1c(O)c(-c2ccc(O)c(O)c2)oc2cc(O)cc(O)c12` [QUERCETIN] registered an IC50 of 47 µM.

`COc1ccc2c(=O)c(OC)c(-c3ccc(OC)c(C)c3OC)oc2c1` returned an IC50 of 27 µM.

For the compound `COc1ccc2c(=O)c(OC)c(-c3cc(OC)c(OC)c(OC)c3)oc2c1`, the midpoint of inhibition, the IC50, lay at 21 µM.

`COc1c(-c2ccc(Br)cc2)oc2ccccc2c1=O` had an IC50 of 21 µM.

Consider `COc1c(-c2cccc3ccccc23)oc2ccccc2c1=O`, for which 16 µM corresponded to half-maximal inhibition (IC50).

For the compound `COc1ccccc1-c1oc2ccccc2c(=O)c1O`, half-maximal inhibition (IC50) was put at 30 µM.

The compound `COc1ccccc1-c1oc2ccccc2c(=O)c1OC` gave an IC50 of 98 µM.

In turn, `COc1cc(O)c2c(=O)c(OC)c(-c3ccc(OC)c(OC)c3)oc2c1` [RETUSIN] came in with an IC50 of 28 µM.

With `COc1ccc(-c2oc3ccccc3c(=O)c2OC)c(OC)c1C`, the IC50 amounted to 96 µM.

As to `COc1ccc(-c2oc3ccccc3c(=O)c2OC)c(OC)c1`, the IC50 amounted to 34 µM.

Another assay has as its system HL-60. As to the kind of experiment: Induction of apoptosis in human HL60 cells at 30 uM after 24 hrs by propidium iodide staining based flow cytometry (reference value: 3.8 +/- 0.6%). Type of assay: functional.
Settings: not given
Background: In flow cytometry, cells or beads pass a laser one at a time.
For `O=c1c(O)c(-c2ccccc2Cl)oc2ccccc12`, the Activity was found to be 14.9%.

Test system in a further assay: not listed separately
The assay can be described thus: Cytotoxicity against human HL60/MX1 cells after 72 hrs by MTT assay. Type of assay: functional, cell-based. The conditions noted are these: HL60/MX1, 72 h. A digest of the protocol: as §1
`O=c1c(O)c(-c2ccccc2Cl)oc2ccccc12` yielded an IC50 of more than 30 µM.

The values above are taken from ChEMBL document CHEMBL3352730, “Synthesis and effects on cell viability of flavonols and 3-methyl ether derivatives on human leukemia cells” (Eur J Med Chem, 2014).
